Measured values: ChEMBL document CHEMBL1145983, “Novel indolyl aryl sulfones active against HIV-1 carrying NNRTI resistance mutations: synthesis and SAR studies” (J Med Chem, 2003)

What was measured:
C8166 [1] = assay: Anti-HIV activity to reduce the amount of p24 in WT IIIB infected C8166 cells; assay type: functional, cell-based; settings: Homo sapiens
How it was run: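 HIV-1 IIIB came from supernatants of persistently infected H9/IIIB cells; stock 4.5 × 10^6 CCID50/mL. Acutely infected C8166 cells (1 × 10^4/well) were incubated at 37 °C with or without compound dilutions. p24 was measured by immunoenzymatic kit. Value is the concentration reducing p24 by 90%; mean of three experiments.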

MT-4 (Homo sapiens) [2] = assay: Anti-HIV activity to protect MT-4 cells from cytopathogenicity induced by HIV-1 K103N-Y181C (MTT method)
C8166 [3] = assay: Anti-HIV activity to reduce the amount of p24 in C8166 cells infected with efavirenz resistance strain K103R, V179D, and P225H.; assay type: functional, cell-based, Homo sapiens
How it was run: (§1)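 Efavirenz-resistant K103R-V179D-P225H virus came from IIIB passaged in C8166 cells with efavirenz (up to 2 µM); stock 3.0 × 10^5 CCID50/mL. Acutely infected C8166 cells (1 × 10^4/well) were incubated at 37 °C with or without compound dilutions. p24 was measured by immunoenzymatic kit. Value is the concentration giving 90% p24 reduction; mean of three experiments.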

MT4 [4] = assay: Cytotoxicity, reducing the vaiability of mock-infected cells; assay type: functional; settings: Homo sapiens
[5] = tested on: Human immunodeficiency virus 1; assay: Selectivity ratio of CC50/EC50; assay type: functional
How it was run: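 Ratio of CC50 (MTT viability of mock-infected MT-4 cells) to EC50 (MTT-based 50% protection of HIV-1-infected MT-4 cells from cytopathicity), both determined in parallel.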

[6] = tested on: Human immunodeficiency virus 1; assay: Anti-HIV activity protecting MT-4 cells from HIV-1 induced cytopathogenicity; assay type: functional, organism-based; settings: Human immunodeficiency virus 1, MT4
MT4 [7] = assay: Anti-HIV activity to protect MT-4 cells from HIV-1 induced cytopathogenicity by MTT method Y181C; assay type: functional, cell-based; settings: Homo sapiens
How it was run: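 Acutely infected MT-4 cells (1 × 10^4/well) exposed to serial compound dilutions, then HIV-1 (wt IIIB from H9/IIIB supernatant, or Y181C mutant NIH N119) at inoculum giving full cytopathicity by day 4; 37 °C incubation; viability read by MTT. EC50 = µM giving 50% protection from virus-induced cytopathicity; mean ± SE of three experiments.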

[8] = target: Human immunodeficiency virus type 1 reverse transcriptase (Human immunodeficiency virus 1, UniProt Q72547); assay: Activity to inhibit HIV-1 Reverse transcriptase activity in WT IIIB
How it was run: (§2)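 Purified recombinant RT (wt or K103N mutant) assayed for RNA-dependent DNA polymerase activity. Buffer: 50 mM Tris-HCl pH 7.8, 80 mM KCl, 6 mM MgCl2, 1 mM DTT, 0.1 mg/mL BSA. Template:primer was poly(rC)-oligo(dG)12-18 at 0.5 OD260 unit/mL, with [3H]dGTP. Incubated 30 min at 37 °C; acid-insoluble radioactivity counted on glass-fibre filters. IC50 reported as mean of two experiments.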

[9] = target: Human immunodeficiency virus type 1 reverse transcriptase (Human immunodeficiency virus 1, UniProt Q72547, K103N); assay: Activity to inhibit HIV-1 Reverse transcriptase activity in K103N; how it was run: as §2
MT-4 (Homo sapiens) [10] = assay: Anti-HIV activity to protect MT-4 cells from cytopathogenicity induced by HIV-1 K103N-Y181C (MTT method); remark: listed apart in the source
C8166 [11] = assay: Anti-HIV activity to reduce the amount of p24 in C8166 cells infected with efavirenz resistance strain; assay type: functional, cell-based; settings: Homo sapiens; how it was run: as §1

Structure (SMILES)	EC90 (C8166 [1]) [nM]	EC50 (MT-4 (Homo sapiens) [2]) [nM]	EC90 (C8166 [3]) [nM]	CC50 (MT4 [4]) [nM]	Selectivity index [5]	EC50 [6] [nM]	EC50 (MT4 [7]) [nM]	IC50 [8] [nM]	IC50 [9] [nM]	EC50 (MT-4 (Homo sapiens) [10]) [nM]	EC90 (C8166 [11]) [nM]
Cc1cccc(S(=O)(=O)c2c(C(N)=O)[nH]c3ccc(Cl)cc23)c1	5	7000	260	> 200000	>200000	1	6				
Cc1ccccc1S(=O)(=O)c1c(C(N)=O)[nH]c2ccc(Cl)cc12	5	10000	2600	> 200000	>200000	1					
Cc1ccc(S(=O)(=O)c2c(C(N)=O)[nH]c3ccc(Cl)cc23)cc1	10			> 200000	>66667	3	20	72	> 5000	> 100000	
NC(=O)c1[nH]c2ccc(Cl)cc2c1S(=O)(=O)c1ccccc1 [L-737126]	7			45000	45000	1		25	> 5000		900
